Laboratory results reported in ChEMBL document CHEMBL1817648, “Synthesis and in vitro antibacterial activity of a series of novel gatifloxacin derivatives” (Eur J Med Chem, 2011).
Converted amounts (≈) assume the structure as drawn.

Assays:
[1] = test system: Staphylococcus epidermidis; test: Antibacterial activity against methicillin-resistant Staphylococcus epidermidis 09-4 after 18 to 24 hrs by NCCLS M100-S11 two fold serial dilution method; type: functional
How it was run: (§1)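 Two-fold serial dilution in agar medium. MIC read as the lowest concentration giving complete inhibition of bacterial growth after incubation at 35 °C for 18–24 h.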

[2] = test system: Staphylococcus aureus; test: Antibacterial activity against Staphylococcus aureus ATCC 25923 after 18 to 24 hrs by NCCLS M100-S11 two fold serial dilution method; type: functional; settings: ATCC25923
[3] = test system: Pseudomonas aeruginosa; test: Antibacterial activity against Pseudomonas aeruginosa 09-33 after 18 to 24 hrs by NCCLS M100-S11 two fold serial dilution method; type: functional
[4] = test system: Klebsiella pneumoniae; test: Antibacterial activity against Klebsiella pneumoniae 09-22 after 18 to 24 hrs by NCCLS M100-S11 two fold serial dilution method; type: functional
[5] = test system: Enterococcus faecium; test: Antibacterial activity against Enterococcus faecium 08-7 after 18 to 24 hrs by NCCLS M100-S11 two fold serial dilution method; type: functional
[6] = test system: Pseudomonas aeruginosa; test: Antibacterial activity against Pseudomonas aeruginosa ATCC 27853 after 18 to 24 hrs by NCCLS M100-S11 two fold serial dilution method; type: functional
[7] = test system: Escherichia coli; test: Antibacterial activity against Escherichia coli 08-22 after 18 to 24 hrs by NCCLS M100-S11 two fold serial dilution method; type: functional
[8] = test system: Klebsiella pneumoniae; test: Antibacterial activity against Klebsiella pneumoniae 09-23 after 18 to 24 hrs by NCCLS M100-S11 two fold serial dilution method; type: functional
[9] = test system: Staphylococcus epidermidis; test: Antibacterial activity against methicillin-sensitive Staphylococcus epidermidis 09-6 after 18 to 24 hrs by NCCLS M100-S11 two fold serial dilution method; type: functional; how it was run: as §1
[10] = test system: Enterococcus faecalis; test: Antibacterial activity against Enterococcus faecalis 08-12 after 18 to 24 hrs by NCCLS M100-S11 two fold serial dilution method; type: functional
[11] = test system: Escherichia coli; test: Antibacterial activity against Escherichia coli 08-21 after 18 to 24 hrs by NCCLS M100-S11 two fold serial dilution method; type: functional
[12] = test system: Enterococcus faecalis; test: Antibacterial activity against Enterococcus faecalis 08-10 after 18 to 24 hrs by NCCLS M100-S11 two fold serial dilution method; type: functional
[13] = test system: Streptococcus pneumoniae; test: Antibacterial activity against Streptococcus pneumoniae 08-2 after 18 to 24 hrs by NCCLS M100-S11 two fold serial dilution method; type: functional
[14] = test system: Pseudomonas aeruginosa; test: Antibacterial activity against Pseudomonas aeruginosa 09-32 after 18 to 24 hrs by NCCLS M100-S11 two fold serial dilution method; type: functional
[15] = test system: Streptococcus pneumoniae; test: Antibacterial activity against Streptococcus pneumoniae 08-4 after 18 to 24 hrs by NCCLS M100-S11 two fold serial dilution method; type: functional
[16] = test system: Escherichia coli; test: Antibacterial activity against Escherichia coli ATCC 25922 after 18 to 24 hrs by NCCLS M100-S11 two fold serial dilution method; type: functional; settings: ATCC25922
[17] = test system: Pseudomonas aeruginosa; test: Antibacterial activity against Pseudomonas aeruginosa 09-34 after 18 to 24 hrs by NCCLS M100-S11 two fold serial dilution method; type: functional
[18] = test system: Staphylococcus aureus; test: Antibacterial activity against methicillin-sensitive Staphylococcus aureus 08-1 after 18 to 24 hrs by NCCLS M100-S11 two fold serial dilution method; type: functional
[19] = test system: Staphylococcus epidermidis; test: Antibacterial activity against methicillin-sensitive Staphylococcus epidermidis 09-3 after 18 to 24 hrs by NCCLS M100-S11 two fold serial dilution method; type: functional; how it was run: as §1
[20] = test system: Enterococcus faecium; test: Antibacterial activity against Enterococcus faecium 08-2 after 18 to 24 hrs by NCCLS M100-S11 two fold serial dilution method; type: functional
[21] = test system: Staphylococcus aureus; test: Antibacterial activity against methicillin-resistant Staphylococcus aureus 08-1 after 18 to 24 hrs by NCCLS M100-S11 two fold serial dilution method; type: functional; how it was run: as §1
[22] = Cytotoxicity against african green monkey Vero cells after 72 hrs by MTT assay; type: cell-based; settings: chlorocebus sabaeus
How it was run: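 Vero cells were kept in Minimum Essential Medium with Earle's salts plus 10% fetal bovine serum at 37 °C under 5% CO₂. Cells were seeded at 1 × 10⁴ per well and allowed to recover 24 h. Medium was then replaced with assay medium containing compound or no drug, and cells were exposed for 72 h. CC₅₀ is the 50% cellular cytotoxic concentration.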

| Compound | MIC [1] | MIC [2] | MIC [3] | MIC [4] | MIC [5] | MIC [6] | MIC [7] | MIC [8] | MIC [9] | MIC [10] | MIC [11] | MIC [12] | MIC [13] | MIC [14] | MIC [15] | MIC [16] | MIC [17] | MIC [18] | MIC [19] | MIC [20] | also measured |
| --- | --- | --- | --- | --- | --- | --- | --- | --- | --- | --- | --- | --- | --- | --- | --- | --- | --- | --- | --- | --- | --- |
| CCOC(=O)CCN1CCN(c2c(F)cc3c(=O)c(C(=O)O)cn(C4CC4)c3c2OC)CC1C (centres undefined) | > 128 µg/mL | 128 µg/mL (≈ 269 µM) | > 128 µg/mL | > 128 µg/mL | > 128 µg/mL | 128 µg/mL (≈ 269 µM) | > 128 µg/mL | > 128 µg/mL | > 128 µg/mL | > 128 µg/mL | > 128 µg/mL | > 128 µg/mL | > 128 µg/mL | > 128 µg/mL | > 128 µg/mL | 128 µg/mL (≈ 269 µM) | > 128 µg/mL | > 128 µg/mL | > 128 µg/mL | > 128 µg/mL | – |
| COc1c(N2CCN(CC(C)=O)C(C)C2)c(F)cc2c(=O)c(C(=O)O)cn(C3CC3)c12 (centres undefined) | 2 µg/mL (≈ 4.64 µM) | 0.25 µg/mL (≈ 0.579 µM) | 128 µg/mL (≈ 297 µM) | 16 µg/mL (≈ 37.1 µM) | 32 µg/mL (≈ 74.2 µM) | 8 µg/mL (≈ 18.5 µM) | 32 µg/mL (≈ 74.2 µM) | 2 µg/mL (≈ 4.64 µM) | 0.25 µg/mL (≈ 0.579 µM) | 128 µg/mL (≈ 297 µM) | 128 µg/mL (≈ 297 µM) | 32 µg/mL (≈ 74.2 µM) | 32 µg/mL (≈ 74.2 µM) | 2 µg/mL (≈ 4.64 µM) | 2 µg/mL (≈ 4.64 µM) | 8 µg/mL (≈ 18.5 µM) | 16 µg/mL (≈ 37.1 µM) | 1 µg/mL (≈ 2.32 µM) | 0.25 µg/mL (≈ 0.579 µM) | 32 µg/mL (≈ 74.2 µM) | MIC [21]: 16 µg/mL (≈ 37.1 µM); CC50 at 72 h [22]: 500 µg/mL (≈ 1160 µM) |
| COc1c(N2CCN(CCC(C)=O)C(C)C2)c(F)cc2c(=O)c(C(=O)O)cn(C3CC3)c12 (centres undefined) | 0.25 µg/mL (≈ 0.561 µM) | 0.06 µg/mL (≈ 0.135 µM) | 4 µg/mL (≈ 8.98 µM) | 0.5 µg/mL (≈ 1.12 µM) | 4 µg/mL (≈ 8.98 µM) | 1 µg/mL (≈ 2.24 µM) | 0.5 µg/mL (≈ 1.12 µM) | 0.5 µg/mL (≈ 1.12 µM) | 0.25 µg/mL (≈ 0.561 µM) | 4 µg/mL (≈ 8.98 µM) | 4 µg/mL (≈ 8.98 µM) | 4 µg/mL (≈ 8.98 µM) | 4 µg/mL (≈ 8.98 µM) | 0.25 µg/mL (≈ 0.561 µM) | 0.25 µg/mL (≈ 0.561 µM) | 0.5 µg/mL (≈ 1.12 µM) | 0.5 µg/mL (≈ 1.12 µM) | 0.25 µg/mL (≈ 0.561 µM) | 0.25 µg/mL (≈ 0.561 µM) | 4 µg/mL (≈ 8.98 µM) | MIC [21]: 0.5 µg/mL (≈ 1.12 µM); CC50 at 72 h [22]: 9.84 µg/mL (≈ 22.1 µM) |
| CO/N=C(\C)CN1CCN(c2c(F)cc3c(=O)c(C(=O)O)cn(C4CC4)c3c2OC)CC1C (centres undefined) | 0.5 µg/mL (≈ 1.09 µM) | 0.5 µg/mL (≈ 1.09 µM) | > 128 µg/mL | > 128 µg/mL | > 128 µg/mL | 32 µg/mL (≈ 69.5 µM) | > 128 µg/mL | > 128 µg/mL | 4 µg/mL (≈ 8.69 µM) | > 128 µg/mL | > 128 µg/mL | > 128 µg/mL | 64 µg/mL (≈ 139 µM) | 64 µg/mL (≈ 139 µM) | 2 µg/mL (≈ 4.34 µM) | 64 µg/mL (≈ 139 µM) | > 128 µg/mL | 0.25 µg/mL (≈ 0.543 µM) | 0.5 µg/mL (≈ 1.09 µM) | > 128 µg/mL | MIC [21]: > 128 µg/mL; CC50 at 72 h [22]: 49.6 µg/mL (≈ 108 µM) |
| COc1c(N2CCNC(C)C2)c(F)cc2c(=O)c(C(=O)O)cn(C3CC3)c12 (centres undefined) [GATIFLOXACIN] | 0.25 µg/mL (≈ 0.666 µM) | 0.125 µg/mL (≈ 0.333 µM) | 4 µg/mL (≈ 10.7 µM) | 0.125 µg/mL (≈ 0.333 µM) | 4 µg/mL (≈ 10.7 µM) | 1 µg/mL (≈ 2.66 µM) | 4 µg/mL (≈ 10.7 µM) | 2 µg/mL (≈ 5.33 µM) | 8 µg/mL (≈ 21.3 µM) | 2 µg/mL (≈ 5.33 µM) | 4 µg/mL (≈ 10.7 µM) | 4 µg/mL (≈ 10.7 µM) | 4 µg/mL (≈ 10.7 µM) | 8 µg/mL (≈ 21.3 µM) | 0.25 µg/mL (≈ 0.666 µM) | 2 µg/mL (≈ 5.33 µM) | 1 µg/mL (≈ 2.66 µM) | 0.06 µg/mL (≈ 0.16 µM) | 0.25 µg/mL (≈ 0.666 µM) | 2 µg/mL (≈ 5.33 µM) | MIC [21]: 0.125 µg/mL (≈ 0.333 µM) |
| C[C@H]1COc2c(N3CCN(C)CC3)c(F)cc3c(=O)c(C(=O)O)cn1c23.C[C@H]1COc2c(N3CCN(C)CC3)c(F)cc3c(=O)c(C(=O)O)cn1c23.O [LEVOFLOXACIN] | 0.5 µg/mL | 0.25 µg/mL | 8 µg/mL | 16 µg/mL | 8 µg/mL | – | 4 µg/mL | 8 µg/mL | 2 µg/mL | 8 µg/mL | 8 µg/mL | 8 µg/mL | – | 16 µg/mL | – | 2 µg/mL | – | 0.25 µg/mL | 0.06 µg/mL | 4 µg/mL | MIC [21]: 0.06 µg/mL |
